Results as given in ChEMBL document CHEMBL1828530, “Quinonoid and phenazine compounds: synthesis and evaluation against H37Rv, rifampicin and isoniazid-resistance strains of Mycobacterium tuberculosis” (Eur J Med Chem, 2011).
Values after ≈ are worked out from the molar mass of the structure shown.

Assays:
[1] = test system: Mycobacterium tuberculosis; assay: Antitubercular activity against Mycobacterium tuberculosis H37Rv after 9 days by resazurin reduction assay; assay type: functional; settings: 216 h
PBMC = assay: Cytotoxicity against human PBMC after 72 hrs by Alamar blue assay; assay type: cell-based
Outline: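 Human peripheral blood mononuclear cells; compounds (0.048–25) in DMSO (0.1%) added 24 h after plating, then 72 h exposure. Alamar Blue absorbance read at 570 and 595 nm, medium-alone blank subtracted at each wavelength; effect expressed as percentage of control absorbance; IC50 derived.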

With CC(C)CCC1=C(O)C(=O)c2ccccc2C1=O the MIC [1] was 205 µM (≈ 50.1 µg/mL) and the IC50 (PBMC) was greater than 102 µM.
Work on CC(C)CC1=C(O)C(=O)c2ccccc2C1=O yielded an MIC [1] of 217 µM (≈ 50.1 µg/mL) and an IC50 (PBMC) of 93.5 µM.
CC(C)CC1=C(O)C(=O)C2=C(CCCC2)C1=O showed an MIC [1] of 107 µM (≈ 25 µg/mL) and an IC50 (PBMC) of 64.2 µM.
Work on CCCC1=C(O)C(=O)c2ccccc2C1=O yielded an MIC [1] of 462 µM (≈ 100 µg/mL) and an IC50 (PBMC) of 97.8 µM.
For CCCC1=C(O)C(=O)C2=C(CCCC2)C1=O, the MIC [1] was 227 µM (≈ 50 µg/mL) and the IC50 (PBMC) was 89.1 µM.
For CC(C)=CCC1=C(OC2(CC=C(C)C)C(=O)c3ccccc3-c3nc4ccccc4nc32)C(=O)c2ccccc2C1=O (centres undefined), the MIC [1] was greater than 180 µM and the IC50 (PBMC) was greater than 45.1 µM.
CC(C)CCc1c2[nH]c3ccccc3nc-2c2ccccc2c1=O showed an MIC [1] of 19.8 µM (≈ 6.26 µg/mL) and an IC50 (PBMC) of 45.1 µM.
CC(C)CCc1c2[nH]c3ccccc3nc-2c2c(c1=O)CCCC2 showed an MIC [1] of 9.75 µM (≈ 3.12 µg/mL) and an IC50 (PBMC) greater than 78 µM.
CC(C)CCC1=C(OC2(CCC(C)C)C(=O)c3ccccc3-c3nc4ccccc4nc32)C(=O)c2ccccc2C1=O (centres undefined) was tested, and the MIC [1] was greater than 179 µM and the IC50 (PBMC) was greater than 44.7 µM.
Molecule CC(C)CCC1=C(OC2(CCC(C)C)C(=O)C3=C(CCCC3)c3nc4ccccc4nc32)C(=O)C2=C(CCCC2)C1=O (centres undefined) has an MIC [1] of 176 µM (≈ 100 µg/mL) and an IC50 (PBMC) greater than 44.9 µM.
In the case of CC(C)=Cc1c2[nH]c3ccccc3nc-2c2ccccc2c1=O, the MIC [1] is reported as 83.3 µM (≈ 25 µg/mL) and the IC50 (PBMC) is reported as 62 µM.
For CC(C)Cc1c2[nH]c3ccccc3nc-2c2ccccc2c1=O, the MIC [1] was greater than 331 µM and the IC50 (PBMC) was greater than 82.7 µM.
Molecule CC(C)Cc1c2[nH]c3ccccc3nc-2c2c(c1=O)CCCC2 has an MIC [1] greater than 327 µM and an IC50 (PBMC) greater than 81.6 µM.
Molecule CC(C)CC1=C(OC2(CC(C)C)C(=O)c3ccccc3-c3nc4ccccc4nc32)C(=O)c2ccccc2C1=O (centres undefined) has an MIC [1] greater than 188 µM and an IC50 (PBMC) greater than 47.1 µM.
For CC(C)CC1=C(OC2(CC(C)C)C(=O)C3=C(CCCC3)c3nc4ccccc4nc32)C(=O)C2=C(CCCC2)C1=O (centres undefined), the MIC [1] was 92.8 µM (≈ 50 µg/mL) and the IC50 (PBMC) was greater than 46.4 µM.
With C=CCC1=C(O)C(=O)c2ccccc2C1=O the MIC [1] was 467 µM (≈ 100 µg/mL) and the IC50 (PBMC) was greater than 117 µM.
C=CCc1c2[nH]c3ccccc3nc-2c2ccccc2c1=O gave an MIC [1] of 87.4 µM (≈ 25 µg/mL) and an IC50 (PBMC) of 64.3 µM.
CCCc1c2[nH]c3ccccc3nc-2c2c(c1=O)CCCC2 was tested, and the IC50 (PBMC) was greater than 85.5 µM.
For C=CCC1=C(OC2(CC=C)C(=O)c3ccccc3-c3nc4ccccc4nc32)C(=O)c2ccccc2C1=O (centres undefined), the MIC [1] was greater than 201 µM and the IC50 (PBMC) was greater than 50.1 µM.
In the case of CCCC1=C(OC2(CCC)C(=O)c3ccccc3-c3nc4ccccc4nc32)C(=O)c2ccccc2C1=O (centres undefined), the MIC [1] is reported as greater than 199 µM and the IC50 (PBMC) is reported as greater than 49.7 µM.
Work on CCCC1=C(OC2(CCC)C(=O)C3=C(CCCC3)c3nc4ccccc4nc32)C(=O)C2=C(CCCC2)C1=O (centres undefined) yielded an MIC [1] greater than 196 µM and an IC50 (PBMC) greater than 49 µM.
CC(C)CCC1=C(O)C(=O)C2=C(CCCC2)C1=O showed an MIC [1] of 101 µM (≈ 25 µg/mL) and an IC50 (PBMC) of 81.3 µM.
CC(C)=CC1=C(O)C(=O)c2ccccc2C1=O was tested, and the MIC [1] was 219 µM (≈ 50.1 µg/mL) and the IC50 (PBMC) was greater than 110 µM.
Molecule NNC(=O)c1ccncc1 [ISONIAZID] has an MIC [1] of 0.145 µM (≈ 0.0199 µg/mL).
CC(C)=CCC1=C(O)C(=O)c2ccccc2C1=O [LAPACHOL] gave an MIC [1] of 207 µM (≈ 50.1 µg/mL) and an IC50 (PBMC) greater than 103 µM.
CO[C@H]1/C=C/O[C@@]2(C)Oc3c(C)c(O)c4c(O)c(c(/C=N/N5CCN(C)CC5)c(O)c4c3C2=O)NC(=O)/C(C)=C\C=C\[C@H](C)[C@H](O)[C@@H](C)[C@@H](O)[C@@H](C)[C@H](OC(C)=O)[C@@H]1C [RIFAMPIN] was tested, and the MIC [1] was 0.12 µM (≈ 0.0988 µg/mL).
